In PMC2773749 (Biochemistry, 2009):

Legend:
[1] = molecular target: T1, K18PL tau (Homo sapiens, UniProt P10636, P618L); test: Primary qHTS K18PL tau fibrillization, ThT fluorescence readout; format: biochemical; conditions: for 1° ThT Screen Log IC50 / 1° ThT Screen Curve class: ThT fluorescence; for 1° ThT Screen Log IC50: printed as Log IC50; for 1° ThT Screen % Inhib: maximum % inhibition of ThT fluorescence
Summary of the method: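 Screen used K18PL tau (15 µM) with Alexa Red-labelled K18PL and 40 µM heparin stock, plus compound at six five-fold dilutions (56 µM–18 nM), run 6 h at 37°C. ThT was added (12.5 µM final, 100 mM glycine pH 8.5) for 1 h at room temperature; read ex 450/em 510 nm. Percent inhibition was computed versus median K18KD and DMSO controls, then pattern-corrected, with concentration-response curves fitted and classified. Single determinations per concentration.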

[2] = molecular target: T1, K18PL tau; test: Repeat K18PL tau ThT fluorescence assay; format: biochemical; conditions: repeat testing of screening hits, maximum percent inhibition
Summary of the method: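 Retesting of K18PL heparin-induced fibrillization used duplicate samples at each concentration, with the highest tested concentration 80 µM. ThT was read at 12.5 µM final in 100 mM glycine, pH 8.5, with excitation 450 nm and emission 510 nm. IC50 and percent inhibition at the top concentration were derived.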

[3] = molecular target: T1, K18PL tau; test: Primary qHTS K18PL tau assembly, fluorescence polarization; format: biochemical; conditions: for 1° FP Screen Log IC50: printed as Log IC50; for 1° FP Screen % Inhib: maximum % inhibition of FP
Summary of the method: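 K18PL (30 µM stock with 0.24 µM Alexa Red-labelled K18PL) received compound at six five-fold dilutions (56 µM–18 nM), then heparin, and incubated 6 h at 37°C. FP was read after ThT (ex 555, em 632 nm, P/S channels); mP = 1000*(S−G*P)/(S+G*P), G = 1. Inhibition was normalised to non-fibrillizing K18KD and DMSO wells, pattern-corrected, and curve-fitted and classified. Single determinations.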

[4] = molecular target: β-lactamase (Enterobacter cloacae, UniProt P05364); test: β-Lactamase promiscuous inhibitor assay; format: biochemical; conditions: in the absence of Triton X-100
Sequence of β-lactamase (P05364 21-381): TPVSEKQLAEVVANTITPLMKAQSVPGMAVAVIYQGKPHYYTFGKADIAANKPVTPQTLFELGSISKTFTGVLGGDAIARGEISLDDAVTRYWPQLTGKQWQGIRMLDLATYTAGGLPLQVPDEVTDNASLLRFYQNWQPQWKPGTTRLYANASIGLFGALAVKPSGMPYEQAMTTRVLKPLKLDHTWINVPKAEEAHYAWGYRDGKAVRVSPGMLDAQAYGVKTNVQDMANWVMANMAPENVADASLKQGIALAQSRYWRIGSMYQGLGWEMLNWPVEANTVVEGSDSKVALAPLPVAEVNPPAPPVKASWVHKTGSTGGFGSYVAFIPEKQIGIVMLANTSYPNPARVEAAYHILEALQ

[5] = Alexa Red total fluorescence; conditions: percent inhibition of Alexa Red total fluorescence
Summary of the method: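 Alexa Red total fluorescence was computed from the qHTS FP S and P channel readings as TF = S + 2*P. It was expressed as a percentage of the DMSO control value, with values >30% flagged as potential fluorescence interference.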

[6] = molecular target: T1, K18PL tau; test: K18PL tau centrifugation; format: biochemical; conditions: compound 100 µM, Table 1 hits
Summary of the method: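 Heparin-induced K18PL fibrillization was run with test compound at a single concentration of 100 µM or with DMSO vehicle, then centrifuged to sediment fibrils. Supernatant and pellet fractions were analysed by SDS-PAGE, and the percentage of tau remaining in the soluble fraction was determined.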

[7] = Activity in other PubChem / NIH Chemical Genomics Center screens
[8] = molecular target: Tau40 (Homo sapiens, UniProt P10636); test: SEC of Tau40 fibrillization reaction post-centrifugation supernatants; format: biochemical; conditions: 50 µM MLS000062428
Sequence of Tau40 (P10636 1-441 isoform P10636-8): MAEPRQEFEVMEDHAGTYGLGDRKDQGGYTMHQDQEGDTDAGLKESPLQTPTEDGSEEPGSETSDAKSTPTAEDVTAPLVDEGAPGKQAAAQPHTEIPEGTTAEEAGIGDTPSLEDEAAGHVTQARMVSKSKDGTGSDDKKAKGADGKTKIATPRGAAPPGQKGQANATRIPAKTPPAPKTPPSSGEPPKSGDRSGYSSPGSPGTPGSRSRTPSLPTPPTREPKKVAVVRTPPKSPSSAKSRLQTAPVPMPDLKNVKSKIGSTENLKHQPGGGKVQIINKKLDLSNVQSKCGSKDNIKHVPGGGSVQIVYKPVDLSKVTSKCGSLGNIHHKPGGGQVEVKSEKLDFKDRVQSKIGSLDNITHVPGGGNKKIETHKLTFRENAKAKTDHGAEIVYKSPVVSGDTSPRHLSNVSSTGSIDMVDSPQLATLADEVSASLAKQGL
Summary of the method: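 Tau40 (50 µM) was incubated with heparin (20 µM) ± test compound in 100 mM sodium acetate, pH 7.0, for 5 days at 37°C. A no-heparin control was included. Reactions were spun at 40,000 g for 30 min, and supernatants were run on Superdex 200 at 0.4 ml/minute. Void volume was set by blue dextran, with BSA and cytochrome c as markers.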

[9] = molecular target: full-length tau40 (Homo sapiens, UniProt P10636); test: Tau40 ThT fluorescence assay; format: biochemical; conditions: inhibition of ThT fluorescence, compound 50 µM
Sequence of full-length tau40 (P10636 1-441 isoform P10636-8): as above

[10] = molecular target: tau-mediated MT assembly (K18 tau, bovine brain tubulin) (Homo sapiens, UniProt P10636); test: Tau-mediated MT assembly assay; format: biochemical; conditions: 50 µM compound, 40 µM K18, 30 µM tubulin
Sequence of tau-mediated MT assembly (K18 tau, bovine brain tubulin) (P10636 561-686): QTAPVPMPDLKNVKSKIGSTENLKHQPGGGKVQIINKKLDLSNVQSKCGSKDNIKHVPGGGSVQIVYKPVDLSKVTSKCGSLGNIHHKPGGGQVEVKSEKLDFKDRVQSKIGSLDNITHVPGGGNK

T1 sequence (P10636 561-686 P618L): as the sequence (P10636 561-686) above, with P58L counted along it

| SMILES | 1° ThT Screen Log IC50 [1] | Repeat ThT Assay % Inhib [2] [%] | 1° FP Screen Log IC50 [3] | 1° ThT Screen Curve class [1] | 1° ThT Screen % Inhib [1] [%] | promiscuity in other screens [7] | also measured |
| --- | --- | --- | --- | --- | --- | --- | --- |
| CC(N)[C@H](O)c1ccc(O)c(O)c1 (stereo partly drawn) [NCGC00093795] | −5.5 | 103 | −5.7 | – | – | – | – |
| CC(=O)c1c(O)c(C)c(O)c(Cc2c(O)c3c(c(C(=O)/C=C/c4ccccc4)c2O)OC(C)(C)C=C3)c1O [Rottlerin] | – | – | – | – | – | – | β-lactamase inhibition [4]: 53% |
| CCOC(=O)c1nn(-c2ccc(OC)cc2)c(=O)c2c(N)scc12 [MLS000062428] | −5.0 | 97 | −5.0 | 2.1 | 94 | do not show signs of promiscuity | Total Fluor % Inhib [5]: 49%; Centrifugation % Soluble [6]: 80%; 1° FP Screen Curve class [3]: 2.2; 1° FP Screen % Inhib [3]: 46%; oligomeric tau species in post-centrifugation supernatant ([8]; eluted in column void volume): detectable oligomeric species; amount of monomeric tau in post-centrifugation supernatant ([8]; relative to untreated fibrillization reaction): appreciable increase; Tau40 % Inhib [9]: 64% |
| NS(=O)(=O)c1cc(C(=O)O)c(NCc2ccco2)cc1Cl [Furosemide] | – | – | – | – | – | – | β-lactamase inhibition [4]: 3% |
| CN(C(=S)Nc1cccnc1)c1ccc(O)cc1 [MLS000339510] | −5.7 | – | −5.5 | – | – | – | – |
| CCOC(=O)c1nn(-c2ccccc2)c(=O)c2c(N)scc12 [MLS000034832] | −5.0 | – | −5.3 | 2.1 | 80 | do not show signs of promiscuity | – |
| CCn1c(CSc2nccn2C)nc2cc(C(=O)O)ccc21 [MLS000058666] | −5.4 | 84 | −5.1 | 1.2 | 65 | – | Total Fluor % Inhib [5]: <10%; 1° FP Screen Curve class [3]: 1.2; 1° FP Screen % Inhib [3]: 41%; Tau40 % Inhib [9]: 81% |
| CN(C)c1ccc2nc3ccc(=[N+](C)C)cc-3sc2c1 [methylene blue, reference compound] | – | – | – | – | – | active in a high percentage of PubChem screens | effect on tau-mediated tubulin polymerization [10]: significant diminution |
